The source made the active and inactive calls. The rule behind the calls is not given here.
Columns and labels:
CYP2C19 = CYP2C19 (Homo sapiens, UniProt P33261); test: Inhibition of CYP2C19 (unknown origin) assessed as residual activity; type: ADME
[1] = biological target: T1, Nuclear factor erythroid 2-related factor 2 (Mus musculus) (UniProt Q60795); test: Activation of Nrf2 in mouse BV-2 cells assessed as increase in Gclm mRNA expression after 6 hrs by RT-qPCR analysis; type: cell-based; details: filed as activator, dose 0.03-1 µM
T1 sequence (whole entry): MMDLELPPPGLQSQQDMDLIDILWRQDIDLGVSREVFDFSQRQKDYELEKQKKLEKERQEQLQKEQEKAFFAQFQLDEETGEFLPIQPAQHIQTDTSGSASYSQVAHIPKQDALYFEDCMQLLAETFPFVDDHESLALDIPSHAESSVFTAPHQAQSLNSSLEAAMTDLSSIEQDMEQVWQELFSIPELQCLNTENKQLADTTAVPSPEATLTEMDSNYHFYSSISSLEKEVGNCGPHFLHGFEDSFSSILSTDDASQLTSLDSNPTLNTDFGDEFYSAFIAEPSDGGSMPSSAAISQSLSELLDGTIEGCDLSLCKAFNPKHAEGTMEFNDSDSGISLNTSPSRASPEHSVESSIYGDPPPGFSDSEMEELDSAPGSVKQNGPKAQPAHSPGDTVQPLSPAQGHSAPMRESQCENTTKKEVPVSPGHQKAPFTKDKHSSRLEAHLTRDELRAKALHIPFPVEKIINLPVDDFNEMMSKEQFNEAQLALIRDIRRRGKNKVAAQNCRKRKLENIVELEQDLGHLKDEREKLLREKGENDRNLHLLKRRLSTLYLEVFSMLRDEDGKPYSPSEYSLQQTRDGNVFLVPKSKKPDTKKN
Summary of the method: (§1)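 BV-2 cells exposed to a range of concentrations for 6 h. Ho1, Gclc, Gclm and Sod1 mRNA quantified by RT-qPCR and expressed relative to vehicle-treated control. Mean ± SEM, n = 3; Student's t-test.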

[2] = biological target: T1, Nuclear factor erythroid 2-related factor 2 (Mus musculus); test: Activation of Nrf2 in mouse BV-2 cells assessed as increase in Gclm mRNA expression at 1 uM after 6 hrs by RT-qPCR analysis relative to control; type: cell-based; details: filed as activator; summary of the method: as §1
[3] = biological target: T1, Nuclear factor erythroid 2-related factor 2 (Mus musculus); test: Activation of Nrf2 in mouse BV-2 cells assessed as increase in GCLC expression at 10 uM after 6 hrs by Western blot analysis relative to control; type: cell-based; details: filed as activator
Summary of the method: (§2)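 BV-2 microglia grown in RPMI-1640 with 10% FBS, penicillin-streptomycin and 2 mM L-glutamine at 37 °C, 5% CO2. Cells exposed to a range of concentrations for 6 h, then HO-1, GCLC, GCLM and SOD1 protein measured by Western blot. Band intensity normalized to β-actin and given as fold of vehicle control. Mean ± SEM, n = 3, three separate experiments.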

[4] = biological target: T1, Nuclear factor erythroid 2-related factor 2 (Mus musculus); test: Activation of Nrf2 in mouse BV-2 cells assessed as increase in GCLM expression after 6 hrs by Western blot analysis; type: cell-based; details: filed as activator, dose 0.02-10 µM; summary of the method: as §2
[5] = biological target: T1, Nuclear factor erythroid 2-related factor 2 (Mus musculus); test: Activation of Nrf2 in mouse BV-2 cells assessed as increase in SOD1 expression after 6 hrs by Western blot analysis; type: cell-based; details: filed as activator, dose 0.02-10 µM; summary of the method: as §2
BV-2 [6] = test: Antiinflammatory activity in mouse BV-2 cells assessed as inhibition of LPS-induced iNOS expression at 2 uM preincubated for 6 hrs followed by LPS stimulation and measured after 24 hrs by Western blot analysis; type: functional, cell-based; details: time 30.0 hrs
Summary of the method: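 BV-2 cells pretreated with compound, then stimulated with LPS. iNOS protein measured by Western blot with β-actin as internal control. Mean ± SEM, n = 3, three separate experiments.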

BV-2 [7] = test: Antiinflammatory activity in mouse BV-2 cells assessed as inhibition of LPS-induced TNFalpha production preincubated for 6 hrs followed by LPS stimulation and measured after 24 hrs by ELISA; type: functional, cell-based; details: dose 0.02-2 µM, time 30.0 hrs
Summary of the method: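 BV-2 cells seeded in 12-well plates and pretreated 6 h with compound at […]. LPS then added for 24 h. TNF-α and IL-6 released into the medium quantified by ELISA. Mean ± SEM, n = 3, three separate experiments.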

Mus musculus [8] = test: (§3) Neuroprotective activity in MPTP-induced C57BL/6 mouse model of Parkinson's disease assessed as reduction in time to climb down at 30 mg/kg, po pretreated for 1 day followed by MPTP challenge and subsequent compound dosing for 2 days measured 6 days post MPTP challenge by vertical grid test; type: functional, organism-based; details: time 7.0 day
Summary of the method: (§4)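 Male C57BL/6 mice, 10 weeks old, 23–26 g, n = 10 per group. Dosed 30 mg/kg p.o. for 3 consecutive days in 10% N-methyl-2-pyrrolidone/20% Tween-80 in water. On day 2, MPTP-HCl 20 mg/kg i.p. given four times at 2 h intervals. Coat-hanger (scored 1–5, test done twice) and vertical grid tests run 6 days after MPTP. Brains taken next day for anti-TH immunohistochemistry (1:1000, DAB).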

Mus musculus [9] = test: as §3, with “tyrosine hydroxylase-positive cell loss” for “time to climb down”, “post-MPTP” for “post MPTP”, “immunohistochemistry analysis relative to control” for “vertical grid test”; type: functional; design: scale not given: the % may be the effect or the level left; details: time 7 day; summary of the method: as §4

Sequence of CYP2C19 (P33261 whole entry): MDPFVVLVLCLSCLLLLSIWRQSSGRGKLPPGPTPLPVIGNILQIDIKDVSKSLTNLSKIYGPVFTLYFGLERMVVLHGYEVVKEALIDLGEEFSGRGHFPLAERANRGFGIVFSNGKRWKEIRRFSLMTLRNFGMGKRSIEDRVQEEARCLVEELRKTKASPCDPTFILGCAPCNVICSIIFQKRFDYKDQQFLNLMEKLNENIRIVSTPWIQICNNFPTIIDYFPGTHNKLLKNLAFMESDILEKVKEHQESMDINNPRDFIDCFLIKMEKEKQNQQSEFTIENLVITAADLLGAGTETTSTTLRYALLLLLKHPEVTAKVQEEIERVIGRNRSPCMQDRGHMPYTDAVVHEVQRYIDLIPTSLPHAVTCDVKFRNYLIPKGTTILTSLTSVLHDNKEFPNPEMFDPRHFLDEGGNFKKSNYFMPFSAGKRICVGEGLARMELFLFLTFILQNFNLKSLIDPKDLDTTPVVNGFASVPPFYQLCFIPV

O=S(=O)(/C=C/c1ncccc1Cl)c1ccccc1Cl
activity (CYP2C19): 27.8%
Activity [1]: Dose-dependent effect
fold change (FC) [2]: 6.9
fold change (FC) [3]: 8.5
Activity [4]: Dose-dependent effect
Activity [5]: Dose-dependent effect
inhibition (BV-2 [6]): Active
inhibition (BV-2 [7]): Dose-dependent effect
Activity (Mus musculus [8]): Active
activity (Mus musculus [9]): 65%
